Columns and labels:
Pancreas [1] = test: Biodistribution in Sprague-Dawley rat pancreas at 2.2 MBq/120 uL, iv after 30 mins by gamma counting; type: ADME, organism-based; settings: in vivo, 0.5 h
Outline: (§1)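 Adult male SD rats, isoflurane (2-3%)/oxygen anesthesia, tail-vein injection of ~2.2 MBq/120 μL tracer in 10% ethanol in saline; euthanized under anesthesia at the stated time (n = 4 per time point). Brain dissected into regions, remainder kept for total brain; organs, blood, bone collected and weighed, gamma-counted against a standard dilution of injectate; %ID/g calculated.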

Liver = test: Biodistribution in Sprague-Dawley rat liver at 2.2 MBq/120 uL, iv after 60 mins by gamma counting; type: ADME, organism-based; settings: in vivo, 1 h; outline: as §1
Rattus norvegicus [2] = test: Biodistribution in Sprague-Dawley rat brain stem at 2.2 MBq/120 uL, iv after 5 mins by gamma counting; type: ADME, organism-based; settings: in vivo; outline: as §1
Kidney [3] = test: Biodistribution in Sprague-Dawley rat kidney at 2.2 MBq/120 uL, iv after 60 mins by gamma counting; type: ADME, organism-based; settings: in vivo, 1 h; outline: as §1
Heart = test: Biodistribution in Sprague-Dawley rat heart at 2.2 MBq/120 uL, iv after 60 mins by gamma counting; type: ADME, organism-based; settings: in vivo, 1 h; outline: as §1
Spleen = test: Biodistribution in Sprague-Dawley rat spleen at 2.2 MBq/120 uL, iv after 60 mins by gamma counting; type: ADME, organism-based; settings: in vivo, 1 h; outline: as §1
Blood = test: Biodistribution in Sprague-Dawley rat blood at 2.2 MBq/120 uL, iv after 5 mins by gamma counting; type: ADME, organism-based; settings: in vivo; outline: as §1
Bone [4] = test: Biodistribution in Sprague-Dawley rat bone at 2.2 MBq/120 uL, iv after 60 mins by gamma counting; type: ADME, organism-based, Bone element; settings: in vivo, 1 h; outline: as §1
Kidney [5] = test: Biodistribution in Sprague-Dawley rat kidney at 2.2 MBq/120 uL, iv after 30 mins by gamma counting; type: ADME, organism-based; settings: in vivo, 0.5 h; outline: as §1
Pancreas [6] = test: Biodistribution in Sprague-Dawley rat pancreas at 2.2 MBq/120 uL, iv after 60 mins by gamma counting; type: ADME, organism-based; settings: in vivo, 1 h; outline: as §1
Rattus norvegicus [7] = test: Biodistribution in Sprague-Dawley rat fat at 2.2 MBq/120 uL, iv after 120 mins by gamma counting; type: ADME, organism-based, Adipose tissue; settings: in vivo, 2 h; outline: as §1
Pancreas [8] = test: Biodistribution in Sprague-Dawley rat pancreas at 2.2 MBq/120 uL, iv after 120 mins by gamma counting; type: ADME, organism-based; settings: in vivo, 2 h; outline: as §1
Pancreas [9] = test: Biodistribution in Sprague-Dawley rat pancreas at 2.2 MBq/120 uL, iv after 5 mins by gamma counting; type: ADME, organism-based; settings: in vivo; outline: as §1
Bone [10] = test: Biodistribution in Sprague-Dawley rat bone at 2.2 MBq/120 uL, iv after 5 mins by gamma counting; type: ADME, organism-based, Bone element; settings: in vivo; outline: as §1
Muscle tissue = test: Biodistribution in Sprague-Dawley rat muscle at 2.2 MBq/120 uL, iv after 5 mins by gamma counting; type: ADME, organism-based; settings: in vivo; outline: as §1
[11] = Drug uptake in cynomolgus monkey striatum at 296 to 410 MBq administered via venous catheter after 120 mins by microPET imaging in presence of 0.25 mg/kg (-)-vesamicol; type: ADME, organism-based, Macaca fascicularis; settings: in vivo, 2 h
Outline: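 Blocking scan: (-)-vesamicol 0.25 mg/kg was given through the venous catheter 5 min before the tracer (296–410 MBq). The monkey was under isoflurane anesthesia. A 2 h dynamic microPET scan followed, and striatal and cerebellar time-activity curves were generated.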

[12] = Drug uptake in cynomolgus monkey striatum at 296 to 410 MBq administered via venous catheter after 120 mins by microPET imaging; type: ADME, Macaca fascicularis; settings: in vivo, iv, 2 h
Outline: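 Male cynomolgus monkeys (6-8 kg) were fasted 12 h, induced with ketamine/glycopyrrolate i.m., then kept on 0.75-2.0% isoflurane at 37 °C. After a transmission scan for attenuation correction, a 2 h dynamic microPET scan was acquired. Framing was 3×1, 4×2, 3×3, 20×5 min. Striatal uptake was read as SUV from time-activity curves, with cerebellum as reference.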

Drug uptake (Pancreas [1]): 1.2 % ID/g | Drug uptake (Liver): 0.456 % ID/g | Drug uptake (Rattus norvegicus [2]): 0.683 % ID/g | Drug uptake (Kidney [3]): 0.604 % ID/g | Drug uptake (Heart): 0.357 % ID/g | Drug uptake (Spleen): 0.505 % ID/g | Drug uptake (Blood): 0.209 % ID/g | Drug uptake (Bone [4]): 0.403 % ID/g | Drug uptake (Kidney [5]): 0.883 % ID/g | Drug uptake (Pancreas [6]): 1.324 % ID/g | Drug uptake (Rattus norvegicus [7]): 0.56 % ID/g | Drug uptake (Pancreas [8]): 0.819 % ID/g | Drug uptake (Pancreas [9]): 1.202 % ID/g | Drug uptake (Bone [10]): 0.426 % ID/g | Drug uptake (Muscle tissue): 0.171 % ID/g | Drug uptake [11]: Not Active | Drug uptake [12]: Not Active
Compound: O=C(c1ccc(F)cc1)C1CCN(C2Cc3c(cccc3OCC[18F])CC2O)CC1 (single isomer, unassigned; (-))

— ChEMBL document CHEMBL3596119, “Synthesis and biological characterization of a promising F-18 PET tracer for vesicular acetylcholine transporter” (Bioorg Med Chem, 2015)
